Source: ChEMBL document CHEMBL1122009, “Activated N-nitrosocarbamates for regioselective synthesis of N-nitrosoureas” (J Med Chem, 1982)
“And” between values parts separate entries of the source, which are not always exact repeats. Identical values can stand only once. The source made the active and inactive calls.

Columns and labels:
[1] = Acute LD50 of compound was evaluated on L1210 leukemia in mice when administered intraperitoneally; assay type: ADME, organism-based; settings: mouse, in vivo, ip
Outline: (§1)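 Adult B6D2F1 mice were inoculated ip with 10^5 L1210 leukemia cells on day 0. Compound in olive oil (2-150 mg/kg, ip) was given on day 1 and repeated on days 5 and 9 only in mice without signs of toxicity. Mortality was monitored daily, with autopsy to separate leukemic from toxic deaths. Acute LD50 was determined graphically.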

Mus musculus [2] = test: Compound was tested for its antitumor activity on L1210 leukemia in mice at the dose of 3.2 mg/kg (i.p.); Not significant; assay type: functional, organism-based; parameters: dose 3.2 mg/kg
Outline: (§2)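 B6D2F1 adult mice inoculated ip with 10^5 L1210 cells on day 0. Drug given ip in olive oil on day 1, repeated days 5 and 9 only in mice without toxicity signs. Daily mortality monitoring with autopsy to assign leukemic vs toxic death. Index I = T/C × 100 from median survival; active if I > 125 and Wilcoxon W test significant; ∞ means >50% cured.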

Mus musculus [3] = test: Compound was tested for its antitumor activity on L1210 leukemia in mice at the dose of 8 mg/kg (i.p.); Not significant; assay type: functional, organism-based; parameters: dose 8 mg/kg
Mus musculus [4] = test: Compound was tested for its antitumor activity on L1210 leukemia in mice at the dose of 8 mg/kg (i.p.); assay type: functional; settings: route intraperitoneal; outline: as §2
Mus musculus [5] = test: Compound was tested for its antitumor activity on L1210 leukemia in mice at the dose of 20 mg/kg (i.p.); Toxic; assay type: functional, organism-based; parameters: dose 20 mg/kg; outline: as §2
Mus musculus [6] = test: Compound was tested for its antitumor activity on L1210 leukemia in mice at the dose of 3.2 mg/kg (i.p.); assay type: functional; settings: route intraperitoneal; outline: as §2
Mus musculus [7] = test: Compound was tested for its antitumor activity on L1210 leukemia in mice at the dose of 90 mg/kg (i.p.); Toxic; assay type: functional, organism-based; parameters: dose 90 mg/kg; outline: as §2
Mus musculus [8] = test: Compound was tested for its antitumor activity on L1210 leukemia in mice at the dose of 30 mg/kg (i.p.); High percent value; assay type: functional, organism-based; parameters: dose 30 mg/kg; outline: as §2
Mus musculus [9] = test: Compound was tested for its antitumor activity on L1210 leukemia in mice at the dose of 2 mg/kg (i.p.); assay type: functional; settings: route intraperitoneal; outline: as §2
[10] = Acute LD50 of compound was evaluated on L1210 leukemia in mice; assay type: ADME, organism-based; settings: mouse, in vivo; outline: as §1
Mus musculus [11] = test: Compound was tested for its antitumor activity on L1210 leukemia in mice at the dose of 30 mg/kg (i.p.); Toxic; assay type: functional, organism-based; parameters: dose 30 mg/kg; outline: as §2
Mus musculus [12] = test: Compound was tested for its antitumor activity on L1210 leukemia in mice at the dose of 10 mg/kg (i.p.); assay type: functional; settings: route intraperitoneal; outline: as §2
Mus musculus [13] = test: Compound was tested for its antitumor activity on L1210 leukemia in mice at the dose of 20 mg/kg (i.p.); High percent value; assay type: functional, organism-based; parameters: dose 20 mg/kg; outline: as §2
Mus musculus [14] = test: Compound was tested for its antitumor activity on L1210 leukemia in mice at the dose of 2 mg/kg (i.p.); Not significant; assay type: functional, organism-based; parameters: dose 2 mg/kg; outline: as §2
Mus musculus [15] = test: Compound was tested for its antitumor activity on L1210 leukemia in mice at the dose of 60 mg/kg (i.p.); High percent value; assay type: functional, organism-based; parameters: dose 60 mg/kg; outline: as §2
Mus musculus [16] = test: Compound was tested for its antitumor activity on L1210 leukemia in mice at the dose of 5 mg/kg (i.p.); assay type: functional; settings: route intraperitoneal; outline: as §2
Mus musculus [17] = test: Compound was tested for its antitumor activity on L1210 leukemia in mice at the dose of 10 mg/kg (i.p.); High percent value; assay type: functional, organism-based; parameters: dose 10 mg/kg; outline: as §2
Mus musculus [18] = test: Compound was tested for its antitumor activity on L1210 leukemia in mice at the dose of 20 mg/kg (i.p.); assay type: functional; settings: route intraperitoneal; outline: as §2
Mus musculus [19] = test: Compound was tested for its antitumor activity on L1210 leukemia in mice at the dose of 20 mg/kg (i.p.); Not significant; assay type: functional, organism-based; parameters: dose 20 mg/kg
Mus musculus [20] = test: Compound was tested for its antitumor activity on L1210 leukemia in mice at the dose of 50 mg/kg (i.p.); Not significant; assay type: functional, organism-based; parameters: dose 50 mg/kg

SMILES: O=NN(CCCl)C(=O)Oc1ccc([N+](=O)[O-])cc1
- LD50 [1]: 17 mg/kg
- T/C (Mus musculus [2]): inactive
- T/C (Mus musculus [3]): inactive

SMILES: O=NN(CCCl)C(=O)ON1C(=O)CCC1=O
- LD50 [1]: 36 mg/kg
- T/C (Mus musculus [4]): 137%
- T/C (Mus musculus [5]): Toxic
- T/C (Mus musculus [6]): 125%

SMILES: O=NN(CCCl)C(=O)NCCSSCCNC(=O)N(CCCl)N=O [DITIOMUSTINE]
- T/C (Mus musculus [7]): Toxic
- T/C (Mus musculus [8]): High percent value
- T/C (Mus musculus [9]): 111%
- LD50 [10]: 75 mg/kg
- T/C (Mus musculus [11]): Toxic
- LD50 [1]: 28 mg/kg
- T/C (Mus musculus [12]): 151%
- T/C (Mus musculus [13]): High percent value
- T/C (Mus musculus [14]): inactive
- T/C (Mus musculus [15]): High percent value
- T/C (Mus musculus [16]): 212% and 133%
- T/C (Mus musculus [17]): High percent value
- T/C (Mus musculus [18]): 228%

SMILES: CN(N=O)C(=O)ON1C(=O)CCC1=O
- LD50 [1]: 115 mg/kg
- T/C (Mus musculus [19]): inactive
- T/C (Mus musculus [20]): inactive
- T/C (Mus musculus [3]): inactive
